Rows were chosen to be rich in hits. Some 3.6% of all compounds tested hit in one or more screens of this group.
NadD block: inhibitors of S. aureus NadD, primary screen, biochemical, colorimetric, uHTS; Nicotinate-nucleotide adenylyltransferase NadD (Staphylococcus aureus N315); purified NadD enzyme, colorimetric absorbance read-out; inhibition, % at 20 µM; actives 0.78% (n = 360,000); AID 602399, 2012; in the data active = inhibition above about 26%
UCH37 inh: inhibitors of human UCH37 deubiquitinase, primary screen, biochemical, Ub-AMC cleavage, fluorescence | Ubiquitin carboxyl-terminal hydrolase isozyme L5 (Homo sapiens), Q9Y5K5 | purified proteasome/UCH37 | inhibition, % (test concentration not listed) | actives 0.33% (n = 330,000);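 active = mean inhibition over replicate wells above about 20%, limit read from the data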;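 note: 0% = compound-free wells with enzyme and 100% = wells lacking proteasome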
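Material: Human UCH37 enzyme supplied as purified proteasome complex | Schedule: 30 min preincubation with enzyme, 25 min cleavage at room temperature | Detection: AMC fluorescence 355/460 nm | Measure: % inhibition of Ub-AMC cleavage fluorescence | Controls: Wells without proteasome as full block, compound-free enzyme plus substrate as uninhibited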
ATG4B inhibitor: ATG4B protease inhibitors, primary screen, biochemical, fluorescence, uHTS. Cysteine protease ATG4B (Homo sapiens), Q9Y4P1. ATG4B cleavage of LC3-PLA2, NBD-HPC fluorescence, 1 h. inhibition, % at 8.33 µM. actives 0.51% (n = 340,000). AID 504462, 2011; in the data active = inhibition above about 40%
Target sequence (Q9Y4P1 whole entry, looked up): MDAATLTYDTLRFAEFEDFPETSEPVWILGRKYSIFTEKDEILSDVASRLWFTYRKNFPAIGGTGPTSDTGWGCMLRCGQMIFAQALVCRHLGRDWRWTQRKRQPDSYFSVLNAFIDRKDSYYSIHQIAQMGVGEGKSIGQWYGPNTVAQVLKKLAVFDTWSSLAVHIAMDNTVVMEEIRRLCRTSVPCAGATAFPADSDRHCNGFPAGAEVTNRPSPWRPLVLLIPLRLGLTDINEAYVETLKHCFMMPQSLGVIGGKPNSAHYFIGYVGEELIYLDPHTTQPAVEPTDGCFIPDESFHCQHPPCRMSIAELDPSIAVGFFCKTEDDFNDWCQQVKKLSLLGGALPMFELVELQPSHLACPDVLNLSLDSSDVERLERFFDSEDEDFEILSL
GRIN3A LBD mod: binders of NR3A ligand-binding domain, primary screen, biophysical, differential scanning fluorimetry, uHTS; Glutamate receptor ionotropic, NMDA 3A (GRIN3A) ligand-binding domain; NR3A LBD differential scanning fluorimetry, Tm shift; 0% = protein alone, 100% = glycine-bound protein; Tm shift relative to glycine control, % at 25 µM; actives 2.5% (n = 340,000); AID 1259313, 2017;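 active = melting temperature shift of at least 10% of the positive control shift, at one fixed dose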
SENP1 inh: human SENP1 catalytic domain inhibitors, primary screen, biochemical, FRET, uHTS; recombinant SENP1 catalytic domain, CyPet-SUMO1-YPet FRET cleavage; inhibition, % at 10 µM; actives 0.21% (n = 360,000); AID 624204, 2012;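 active = inhibition at least 30% at 10 µM, raw YFP signal under a set limit, fluorescence ratio 0.5 to 1.5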;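 note: 0% = enzyme with DMSO and 100% = no enzyme wells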
Target sequence (Q9P0U3 419-644 limits assumed): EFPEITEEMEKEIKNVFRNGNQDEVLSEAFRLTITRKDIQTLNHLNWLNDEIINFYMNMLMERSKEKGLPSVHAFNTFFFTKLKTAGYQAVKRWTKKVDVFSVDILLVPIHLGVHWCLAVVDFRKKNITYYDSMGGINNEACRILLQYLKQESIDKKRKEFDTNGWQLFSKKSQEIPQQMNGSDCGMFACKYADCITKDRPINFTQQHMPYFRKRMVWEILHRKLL
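Material: hSENP1 catalytic domain, recombinant; medium: Tris pH 8 with BME, BSA, NP40 and catalase; compound: single concentration of 10 µM compound, 0.5% DMSO final; technique: FRET read of cyan and yellow fluorescence; timing: 50 min enzyme reaction, room temperature, light-protected; reagent: SFCypet-SUMO1-SFYpet substrate at 25 nM; control set: no-enzyme low, enzyme-DMSO high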
Numbers without * were called inactive; ! = a repeat was not active.

COc1ccccc1NC(=O)NCC(=O)Nc1ccc(F)c(F)c1 was read as NadD block -7.8, UCH37 inh 5.2, ATG4B inhibitor -11.7, GRIN3A LBD mod 1.4 and SENP1 inh -0.4.
For CCCCNC(=S)N(C)N=Cc1ccc(OCc2ccc(C(=O)OC)cc2)c(OC)c1 the results were UCH37 inh 7.0.
For c1cncc(Nc2nc(-c3cccnc3)cs2)c1 the results were NadD block -5.9, UCH37 inh 4.4, ATG4B inhibitor 7.7, GRIN3A LBD mod -0.1 and SENP1 inh 0.9.
Screening CC(=O)C(=NNc1ccccc1)Sc1nncn1C returned UCH37 inh 8.2.
O=C(N/N=C/c1ccccc1Cl)c1[nH]c2ccc(Br)cc2c1-c1ccccc1 was read as NadD block 18.6, ATG4B inhibitor 7.6, GRIN3A LBD mod 28.5* and SENP1 inh 2.2.
For COc1ccc(OC)c(C=NNC(=O)CCc2c(C)n[nH]c2C)c1 the results were UCH37 inh -495.2.
For Cc1[nH]c2ccccc2c1C(=O)COC(=O)c1c(-c2c(F)cccc2Cl)noc1C the results were NadD block -1.0, UCH37 inh 4.3, ATG4B inhibitor -5.5, GRIN3A LBD mod 28.9* and SENP1 inh 3.8.
CC(C)CC(=O)N1CC=CC[C@@H](c2ccc(Cl)cc2)N(Cc2ccc(Cl)cc2)C(=O)[C@@H]1Cc1ccccc1 was read as NadD block 9.3, UCH37 inh 5.2, ATG4B inhibitor -6.2, GRIN3A LBD mod 11.5* and SENP1 inh 1.5.
For N[C@@H](Cc1cc(I)c(Oc2ccc(O)c(I)c2)c(I)c1)C(=O)O the results were NadD block 58.3*!, UCH37 inh 4.1, ATG4B inhibitor 84.4*!, GRIN3A LBD mod -5.2 and SENP1 inh 6.1.
O=S(=O)(c1cccc(NC(=S)N2CCN(c3cccc(Cl)c3)CC2)c1)C(F)F was read as NadD block -0.6, UCH37 inh 1.9, ATG4B inhibitor -3.7, GRIN3A LBD mod 26.4* and SENP1 inh -0.4.
Screening Clc1ccc(Nc2ncnc3c2cnn3-c2ccccc2)cc1 returned NadD block -2.6, UCH37 inh -14.0, ATG4B inhibitor 4.9, GRIN3A LBD mod 1.7 and SENP1 inh -1.4.
CCc1cccc(NC(=O)CCNS(=O)(=O)c2cc(Br)cnc2N)c1 was read as NadD block 2.7, UCH37 inh 2.0, ATG4B inhibitor -5.9, GRIN3A LBD mod 13.0* and SENP1 inh 0.5.
`O=[N+]([O-])c1cccc(/C=N/Nc2nnc(-c3ccccc3)c(-c3ccccc3)n2)c1` gave NadD block 27.1, ATG4B inhibitor 6.8, GRIN3A LBD mod -1.7 and SENP1 inh 3.4.
For O=[N+]([O-])c1ccc(NN=Cc2ccccc2O)nc1 the results were NadD block -0.8, UCH37 inh -0.3, ATG4B inhibitor -4.1, GRIN3A LBD mod 25.6* and SENP1 inh -33.3.
COc1ccc(NS(=O)(=O)c2cc(NC(=O)/C=C/c3cccs3)ccc2N2CCOCC2)cc1 was read as NadD block 12.9, UCH37 inh 2.0, ATG4B inhibitor -5.2, GRIN3A LBD mod 30.1* and SENP1 inh 0.8.
For Brc1ccc(C=NNc2ccccc2)cc1 the results were UCH37 inh 7.1.
For Nc1nn(S(=O)(=O)c2ccccc2)cc1-c1cccc([N+](=O)[O-])c1 the results were NadD block -1.7, UCH37 inh 2.1, ATG4B inhibitor -10.2, GRIN3A LBD mod 22.2* and SENP1 inh 0.8.
`CC1(C)CC(c2nc(-c3ccccc3)cs2)CCS1` (stereo not drawn) gave NadD block 12.8, UCH37 inh 3.7, ATG4B inhibitor 3.2, GRIN3A LBD mod 10.2* and SENP1 inh 0.7.
O=C(C(=NNc1ccc([N+](=O)[O-])cc1)Sc1nnnn1-c1ccccc1)c1ccccc1 was read as UCH37 inh 6.3.
Cc1ccc(-c2csc(NC(=O)CCCc3cccs3)n2)cc1 was read as NadD block 9.5, UCH37 inh 1.6, ATG4B inhibitor -7.8, GRIN3A LBD mod -2.9 and SENP1 inh 0.2.
CN(C(=O)c1cccc(NC(=O)Cc2ccc(NC(=O)C3CCN(S(=O)(=O)c4cccc([N+](=O)[O-])c4)CC3)cc2)c1)C1CCCC1 was read as NadD block 19.4, UCH37 inh 0.7, ATG4B inhibitor 5.2, GRIN3A LBD mod 8.6 and SENP1 inh 2.8.
`O=C(Nc1ccc(Cl)cc1)C1=Cc2cc(Cl)ccc2OC1` gave NadD block -10.5, UCH37 inh 0.9, ATG4B inhibitor -4.7, GRIN3A LBD mod 25.8* and SENP1 inh 2.6.
`C/C(=N\Nc1ccc([N+](=O)[O-])cc1)c1ccc(N)cc1` gave NadD block 0.2, ATG4B inhibitor 5.0, GRIN3A LBD mod 11.1* and SENP1 inh -9.6.
O=C(N/N=C/c1c[nH]c2ccccc12)c1cccc(Cl)c1 was read as NadD block -20.4, ATG4B inhibitor -6.2, GRIN3A LBD mod 37.0* and SENP1 inh -3.4.
`CN(C)/C=C1\N=C(c2ccccc2)OC1=O` gave NadD block -4.5, UCH37 inh 20.0*, ATG4B inhibitor 0.1, GRIN3A LBD mod -0.9 and SENP1 inh 2.2.
For CCCCC12CN3CCN(CC(C3)C1=NNC(=O)Nc1ccccc1)C2 the results were UCH37 inh 1.0.
Screening COc1ccc(N=Nc2ccc(N)nc2N)cc1 returned NadD block -8.1, ATG4B inhibitor -2.3, GRIN3A LBD mod -15.8 and SENP1 inh -14.9.
Screening Cc1ccc(C)c(Cn2nnc3c(=O)[nH]c(C4CCN(S(=O)(=O)c5ccc(S(=O)(=O)NC6CC6)cc5)CC4)nc32)c1 returned NadD block 26.0, UCH37 inh 3.9, ATG4B inhibitor -9.9, GRIN3A LBD mod 12.1* and SENP1 inh 1.1.
COc1cc(C(=O)NN=Cc2cccc(Oc3ccccc3)c2)ccc1O was read as UCH37 inh 1.5.
For O=C(CCc1nc2ccccc2c(=O)[nH]1)Nc1nc(-c2cccs2)cs1 the results were NadD block 10.2, UCH37 inh 2.9, ATG4B inhibitor -4.8 and SENP1 inh 0.5.
O=C(CNc1ccc(F)cc1)N/N=C/c1c(O)ccc2ccccc12 was read as NadD block -1.8, ATG4B inhibitor -23.7, GRIN3A LBD mod 27.1* and SENP1 inh -76.5.
CC(=O)c1ccc2c(c1)C1C=CCC1C(c1ccncc1)N2 (stereo not drawn) was read as NadD block 4.3, UCH37 inh 3.7, ATG4B inhibitor -5.6, GRIN3A LBD mod -6.0 and SENP1 inh 37.6*.
For CCOC(=O)c1c(NC(=O)Nc2ccc(Cl)cc2)sc(C)c1C the results were NadD block 7.0, UCH37 inh -10.9, ATG4B inhibitor -12.8, GRIN3A LBD mod 1.0 and SENP1 inh 1.5.
CCOCCCn1c(=N)c(C(N)=S)cc2c(=O)n3cccc(C)c3nc21 was read as NadD block 29.3, UCH37 inh -167.1, ATG4B inhibitor -7.7, GRIN3A LBD mod -3.6 and SENP1 inh -25.6.
